Source: ChEMBL document CHEMBL1157190, “Design, synthesis, and anticonvulsant activity of N-phenylamino derivatives of 3,3-dialkyl-pyrrolidine-2,5-diones and hexahydro-isoindole-1,3-diones” (Bioorg Med Chem, 2008)
Activity calls are given as the source filed them. The rule behind the calls is not given here.

Key:
Mus musculus [1] = experiment: Anticonvulsant activity in ip dosed CF1 albino mouse assessed as inhibition of subcutaneous pentylenetetrazole-induced electrical stimulus after 0.5 hr; type: functional
Summary of the method: (§1)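 Male CF-1 mice injected intraperitoneally at 30, 100 and 300 mg/kg, suspended in 0.5% methylcellulose/water. MES or subcutaneous pentylenetetrazole challenge at 0.5 and 4 h; selected compounds also at 1 or 2 h.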

Mus musculus [2] = experiment: Anticonvulsant activity in ip dosed CF1 albino mouse assessed as inhibition of maximal electroshock-induced electrical stimulus after 4 hrs; type: functional; summary of the method: as §1
Mus musculus [3] = experiment: Anticonvulsant activity in ip dosed CF1 albino mouse assessed as inhibition of subcutaneous pentylenetetrazole-induced electrical stimulus after 4 hrs; type: functional; summary of the method: as §1
Mus musculus [4] = experiment: Neurotoxicity in ip dosed CF1 albino mouse after 0.5 hr by rotarod test; type: toxicity, organism-based; conditions: in vivo
Summary of the method: (§2)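 CF-1 mice given 30, 100 or 300 mg/kg ip in 0.5% methylcellulose/water, examined at 0.5 and 4 h. Rotorod test: neurotoxicity is the inability to keep equilibrium on the rod for a given time. Value is the minimum dose giving motor impairment; a dash means none at 300 mg/kg.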

Mus musculus [5] = experiment: Neurotoxicity in ip dosed CF1 albino mouse after 4 hrs by rotarod test; type: toxicity, organism-based; conditions: in vivo; summary of the method: as §2
Mus musculus [6] = experiment: Anticonvulsant activity in ip dosed CF1 albino mouse assessed as inhibition of maximal electroshock-induced electrical stimulus after 2 hrs; type: functional; summary of the method: as §1
[7] = Lipophilicity, log kw of compound by RP-HPLC; type: physicochemical
Summary of the method: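 RP-HPLC on a C18 end-capped column at room temperature, with UV detection at 214 nm and uracil as the unretained marker. Capacity factor k = (tr − t0)/t0, from the mean of three measurement sets. log k extrapolated to 100% water (log k = log kw − Sφ) to give log kw.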

Mus musculus [8] = experiment: Anticonvulsant activity in ip dosed CF1 albino mouse assessed as inhibition of maximal electroshock-induced electrical stimulus at 300 mg/kg after 0.5 hr; type: functional, organism-based; parameters: dose 300 mg/kg; summary of the method: as §1
Rattus norvegicus [9] = experiment: Anticonvulsant activity in Sprague-Dawley rat assessed as protection against seizure rat at 50 mg/kg, po after 0.25 hr by subcutaneous pentylenetetrazole test; type: functional
Summary of the method: (§3)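 Male Sprague–Dawley rats dosed orally at 50 mg/kg as a 0.5% methylcellulose/water suspension, four animals per time point. Convulsant given subcutaneously at 0.25, 0.5, 1, 2 and 4 h after dosing; rotorod motor impairment assessed in parallel. Read-out: number of rats of four protected.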

Rattus norvegicus [10] = experiment: Anticonvulsant activity in Sprague-Dawley rat assessed as protection against seizure at 50 mg/kg, po after 0.5 hr by subcutaneous pentylenetetrazole test; type: functional; summary of the method: as §3
Rattus norvegicus [11] = experiment: Anticonvulsant activity in Sprague-Dawley rat assessed as protection against seizure at 50 mg/kg, po after 1 hr by subcutaneous pentylenetetrazole test; type: functional, organism-based; parameters: dose 50 mg/kg; summary of the method: as §3
Rattus norvegicus [12] = experiment: Anticonvulsant activity in Sprague-Dawley rat assessed as protection against seizure at 50 mg/kg, po after 2 hrs by subcutaneous pentylenetetrazole test; type: functional, organism-based; parameters: dose 50 mg/kg; summary of the method: as §3
Rattus norvegicus [13] = experiment: Anticonvulsant activity in Sprague-Dawley rat assessed as protection against seizure at 50 mg/kg, po after 4 hrs by subcutaneous pentylenetetrazole test; type: functional; summary of the method: as §3
Rattus norvegicus [14] = experiment: Neurotoxicity in po dosed Sprague-Dawley rat at 50 mg/kg by rotarod test; type: toxicity, organism-based; parameters: dose 50 mg/kg, route oral; conditions: in vivo; summary of the method: as §3
Mus musculus [15] = experiment: Anticonvulsant activity in ip dosed CF1 albino mouse assessed as inhibition of maximal electroshock-induced electrical stimulus at 300 mg/kg after 4 hrs; type: functional, organism-based; parameters: dose 300 mg/kg; summary of the method: as §1
Mus musculus [16] = experiment: Anticonvulsant activity in ip dosed CF1 albino mouse assessed as inhibition of subcutaneous pentylenetetrazole-induced electrical stimulus at 300 mg/kg after 4 hrs; type: functional, organism-based; parameters: dose 300 mg/kg; summary of the method: as §1
Mus musculus [17] = experiment: Neurotoxicity in ip dosed CF1 albino mouse at 300 mg/kg after 0.5 hr by rotarod test; type: toxicity, organism-based; parameters: dose 300 mg/kg, route intraperitoneal; conditions: in vivo; summary of the method: as §2
Mus musculus [18] = experiment: Neurotoxicity in ip dosed CF1 albino mouse at 300 mg/kg after 4 hrs by rotarod test; type: toxicity, organism-based; parameters: dose 300 mg/kg, route intraperitoneal; conditions: in vivo; summary of the method: as §2
Mus musculus [19] = experiment: Anticonvulsant activity in ip dosed CF1 albino mouse assessed as inhibition of maximal electroshock-induced electrical stimulus after 0.5 hr; type: functional; summary of the method: as §1
Rattus norvegicus [20] = experiment: Anticonvulsant activity in Sprague-Dawley rat assessed as protection against seizure at 30 mg/kg, po after 0.25 hr by maximal electroshock test; type: functional
Summary of the method: (§4)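 Male Sprague–Dawley rats; compound suspended in 0.5% methylcellulose/water and given orally at a fixed 30 mg/kg, four rats per time point. MES test run at 0.25, 0.5, 1, 2 and 4 h after dosing, with motor impairment checked in parallel. Read-out: number of rats of four protected.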

Rattus norvegicus [21] = experiment: Anticonvulsant activity in Sprague-Dawley rat assessed as protection against seizure at 30 mg/kg, po after 0.5 hr by maximal electroshock test; type: functional; summary of the method: as §4
Rattus norvegicus [22] = experiment: Anticonvulsant activity in Sprague-Dawley rat assessed as protection against seizure at 30 mg/kg, po after 1 hr by maximal electroshock test; type: functional; summary of the method: as §4
Rattus norvegicus [23] = experiment: Anticonvulsant activity in Sprague-Dawley rat assessed as protection against seizure at 30 mg/kg, po after 2 hrs by maximal electroshock test; type: functional; summary of the method: as §4
Rattus norvegicus [24] = experiment: Anticonvulsant activity in Sprague-Dawley rat assessed as protection against seizure at 30 mg/kg, po after 4 hrs by maximal electroshock test; type: functional; summary of the method: as §4
Rattus norvegicus [25] = species: Rattus norvegicus; experiment: Anticonvulsant activity in rat assessed as inhibition of maximal electroshock-induced electrical stimulus; type: functional
Rattus norvegicus [26] = species: Rattus norvegicus; experiment: Protective index, ratio of TD50 for rat by rotarod test to ED50 for rat by MES test; type: functional
Mus musculus [27] = experiment: Anticonvulsant activity in ip dosed CF1 albino mouse assessed as inhibition of maximal electroshock-induced electrical stimulus after 1 hr; type: functional; summary of the method: as §1
[28] = Neurotoxicity in po dosed Sprague-Dawley rat after 2 hrs by rotarod test; type: toxicity, organism-based; conditions: in vivo
Rattus norvegicus [29] = experiment: Anticonvulsant activity in po dosed Sprague-Dawley rat assessed as inhibition of maximal electroshock-induced electrical stimulus after 0.5 hr; type: functional
Summary of the method: (§5)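 Oral dosing in male Sprague–Dawley rats at the previously estimated time of peak effect. Groups of eight rats received various doses until at least three points fell between 10 and 90% MES protection or minimal neurotoxicity (rotorod). ED50 and TD50 with 95% confidence intervals from regression of the plotted data; protective index = TD50/ED50.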

[30] = Neurotoxicity in po dosed Sprague-Dawley rat after 0.5 hr by rotarod test; type: toxicity, organism-based; conditions: in vivo; summary of the method: as §5
Rattus norvegicus [31] = species: Rattus norvegicus; experiment: Protective index, ratio of TD50 for Sprague-Dawley rat by rotarod test to ED50 for Sprague-Dawley rat by MES test after 0.5 hr; type: functional; summary of the method: as §5
Rattus norvegicus [32] = experiment: Antiepileptic activity in pilocarpine-induced status prevention in Sprague-Dawley rat assessed as weight change in post first stage 3 seizure at 65 mg/kg after 24 hrs; type: functional
Summary of the method: (§6)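 Pilocarpine-induced status prevention in rats. Compound given ip at time zero (65 or 450 mg/kg), followed by a challenge dose of pilocarpine. Seizure severity scored on the Racine scale. Average weight change (g, ±SEM) recorded for protected and non-protected rats.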

Mus musculus [33] = experiment: Anticonvulsant activity in ip dosed CF1 albino mouse assessed as inhibition of subcutaneous pentylenetetrazole-induced electrical stimulus at 300 mg/kg after 0.5 hr; type: functional, organism-based; parameters: dose 300 mg/kg; summary of the method: as §1
Rattus norvegicus [34] = experiment: Antiepileptic activity in pilocarpine-induced status prevention in Sprague-Dawley rat assessed as weight change in post first stage 3 seizure at 450 mg/kg after 24 hrs; type: functional; summary of the method: as §6

SMILES	Activity (Mus musculus [1])	Activity (Mus musculus [2])	Activity (Mus musculus [4])	log K [7]	Activity (Mus musculus [8])	Activity (Rattus norvegicus [9])	Activity (Rattus norvegicus [13])	Activity (Mus musculus [15])	Activity (Mus musculus [16])	Activity (Mus musculus [18])	Activity (Mus musculus [19])	Activity (Rattus norvegicus [21])	Activity (Rattus norvegicus [22])	Activity (Rattus norvegicus [23])	Activity (Rattus norvegicus [24])	also measured
CCC1(CC)CC(=O)N(Nc2ccc(Cl)cc2)C1=O	100 mg/kg	300 mg/kg	300 mg/kg	2.314	inactive	–	–	–	–	–	–	–	–	–	–	Activity (Mus musculus [3]): 300 mg/kg; Activity (Mus musculus [5]): 300 mg/kg; Activity (Mus musculus [6]): 100 mg/kg
CCCC1(C)CC(=O)N(Nc2ccc(Cl)cc2Cl)C1=O (centres undefined)	100 mg/kg	–	–	2.647	inactive	25%	25%	inactive	inactive	Not Active	–	–	–	–	–	Activity (Rattus norvegicus [10]): 50%; Activity (Rattus norvegicus [11]): Active; Activity (Rattus norvegicus [12]): inactive; Activity (Rattus norvegicus [14]): Non-toxic; Activity (Mus musculus [17]): Not Active
O=C1C2CCCCC2C(=O)N1Nc1ccccc1 (centres undefined)	300 mg/kg	–	–	1.937	–	25%	inactive	inactive	inactive	Not Active	300 mg/kg	25%	inactive	inactive	inactive	Activity (Rattus norvegicus [20]): inactive; Activity (Rattus norvegicus [10]): inactive; Activity (Rattus norvegicus [11]): inactive; Activity (Rattus norvegicus [12]): inactive; Activity (Rattus norvegicus [14]): Non-toxic; Activity (Mus musculus [17]): Not Active
O=C1CC2(CCCC2)C(=O)N1Nc1ccccc1	–	–	–	–	–	–	–	–	–	–	–	–	–	–	–	ED50 (Rattus norvegicus [25]): 76.3 mg/kg; Ratio TD50/ED50 (Rattus norvegicus [26]): 3.44
CCC1(CC)CC(=O)N(Nc2ccc(Cl)cc2Cl)C1=O	100 mg/kg	300 mg/kg	100 mg/kg	2.552	–	–	–	–	inactive	Not Active	300 mg/kg	–	–	–	–	Activity (Mus musculus [27]): 100 mg/kg
CCCCC1(C)CC(=O)N(Nc2ccc(Br)cc2)C1=O (centres undefined)	300 mg/kg	–	300 mg/kg	2.539	inactive	inactive	inactive	inactive	inactive	Not Active	–	–	–	–	–	Activity (Rattus norvegicus [10]): 25%; Activity (Rattus norvegicus [11]): inactive; Activity (Rattus norvegicus [12]): inactive; Activity (Rattus norvegicus [14]): Non-toxic
O=C1NC(=O)C(c2ccccc2)(c2ccccc2)N1 [PHENYTOIN]	30 mg/kg	–	100 mg/kg	–	–	–	–	–	–	–	30 mg/kg	Active	inactive	–	inactive	Activity (Mus musculus [5]): 100 mg/kg; TD50 at 2 h [28]: > 500 mg/kg
CCC1(C)CC(=O)NC1=O (centres undefined) [ETHOSUXIMIDE]	100 mg/kg	–	–	–	inactive	inactive	inactive	inactive	–	Not Active	–	–	–	–	–	Activity (Mus musculus [3]): 300 mg/kg; Activity (Mus musculus [17]): Not Active
CC1(C)CC(=O)N(Nc2ccccc2)C1=O	300 mg/kg	–	100 mg/kg	1.471	–	–	–	inactive	inactive	Not Active	300 mg/kg	inactive	50%	inactive	inactive	Activity (Rattus norvegicus [20]): 25%; ED50 (Rattus norvegicus [29]): 69.9 mg/kg; TD50 at 0.5 h [30]: 500 mg/kg; Ratio TD50/ED50 (Rattus norvegicus [31]): 7.15
CC1(C)CC(=O)N(Nc2cccc(Cl)c2)C1=O	–	–	300 mg/kg	2.071	–	–	–	inactive	inactive	Not Active	100 mg/kg	–	–	–	–	Activity (Rattus norvegicus [32]): 15 g; Activity (Mus musculus [33]): inactive
Cc1ccc(NN2C(=O)C3CCCCC3C2=O)cc1 (centres undefined)	–	–	300 mg/kg	2.028	inactive	–	–	inactive	inactive	Not Active	–	–	–	–	–	Activity (Rattus norvegicus [34]): 10.2 g; Activity (Mus musculus [33]): inactive
CCC1(C)CC(=O)N(Nc2ccc(Cl)cc2Cl)C1=O (centres undefined)	100 mg/kg	300 mg/kg	30 mg/kg	2.334	–	–	–	–	–	–	300 mg/kg	25%	inactive	25%	inactive	Activity (Mus musculus [3]): 300 mg/kg; Activity (Mus musculus [5]): 300 mg/kg; Activity (Mus musculus [27]): 100 mg/kg; Activity (Rattus norvegicus [20]): inactive
CC1(C)CC(=O)N(Nc2ccc(Br)cc2)C1=O	–	300 mg/kg	300 mg/kg	1.864	–	–	–	–	inactive	Not Active	300 mg/kg	25%	25%	50%	50%	Activity (Mus musculus [27]): 100 mg/kg; Activity (Mus musculus [33]): inactive
